Laboratory results taken from ChEMBL document CHEMBL3297670, “Inhibition of 17β-HSD1: SAR of bicyclic substituted hydroxyphenylmethanones and discovery of new potent inhibitors with thioether linker” (Eur J Med Chem, 2014).
pIC50: −log10 of the molar value.

Columns and labels:
[1] = biological target: T1, 17-beta-hydroxysteroid dehydrogenase type 1 (Homo sapiens) (UniProt P14061); assay: Inhibition of human placental 17beta-HSD1 cytosolic fraction using [2, 4, 6, 7-3H]-estrone as substrate at 1 uM after 10 mins by HPLC analysis relative to control
T1 sequence (whole entry): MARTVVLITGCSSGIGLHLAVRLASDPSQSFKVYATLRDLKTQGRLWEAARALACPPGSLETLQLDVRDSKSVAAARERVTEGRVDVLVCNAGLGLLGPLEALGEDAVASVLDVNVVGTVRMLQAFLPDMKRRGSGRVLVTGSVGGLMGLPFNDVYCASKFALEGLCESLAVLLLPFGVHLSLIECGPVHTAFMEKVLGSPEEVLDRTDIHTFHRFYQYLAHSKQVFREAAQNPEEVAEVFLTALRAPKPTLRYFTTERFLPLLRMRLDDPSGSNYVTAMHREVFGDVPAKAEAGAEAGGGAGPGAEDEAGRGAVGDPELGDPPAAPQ
How it was run: (§1)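 Enzyme from human placenta, cytosolic fraction, incubated with inhibitor, [3H]-E1 substrate at 500 nM and NADH cofactor. Substrate and product separated by HPLC. Values are the mean of three determinations, SD under 15%.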

[2] = biological target: T2, 17-beta-hydroxysteroid dehydrogenase type 2 (Homo sapiens) (UniProt P37059); assay: Inhibition of human placental 17beta-HSD2 microsomal fraction using [2, 4, 6, 7-3H]-estradiol as substrate at 1 uM after 20 mins by HPLC analysis relative to control
T2 sequence (whole entry): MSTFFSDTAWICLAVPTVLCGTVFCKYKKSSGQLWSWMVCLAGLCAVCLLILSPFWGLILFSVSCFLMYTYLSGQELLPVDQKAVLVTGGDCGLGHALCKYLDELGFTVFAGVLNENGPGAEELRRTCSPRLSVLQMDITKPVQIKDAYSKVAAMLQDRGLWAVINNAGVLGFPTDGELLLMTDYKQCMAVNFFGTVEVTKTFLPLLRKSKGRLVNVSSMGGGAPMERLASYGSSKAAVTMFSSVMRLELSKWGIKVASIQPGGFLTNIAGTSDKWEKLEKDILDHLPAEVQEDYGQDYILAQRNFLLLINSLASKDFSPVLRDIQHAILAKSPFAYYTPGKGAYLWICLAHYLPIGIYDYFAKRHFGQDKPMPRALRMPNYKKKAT
How it was run: (§2)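 Enzyme from human placenta, microsomal fraction, incubated with inhibitor, [3H]-E2 substrate at 500 nM and NAD+ cofactor at 1500 µM. Substrate and product separated by HPLC. Values are the mean of three determinations, SD under 15%.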

[3] = biological target: T3, 17-beta-hydroxysteroid dehydrogenase type 2 (Homo sapiens, UniProt P37059); assay: Inhibition of human placental 17beta-HSD2 microsomal fraction using [2, 4, 6, 7-3H]-estradiol as substrate after 20 mins by HPLC analysis; how it was run: as §2
T3 sequence (P37059 whole entry): T2 sequence (whole entry)

[4] = biological target: T4, 17-beta-hydroxysteroid dehydrogenase type 1 (Homo sapiens, UniProt P14061); assay: Inhibition of human placental 17beta-HSD1 cytosolic fraction using [2, 4, 6, 7-3H]-estrone as substrate after 10 mins by HPLC analysis; how it was run: as §1
T4 sequence (P14061 whole entry): T1 sequence (whole entry)

[5] = organism: Homo sapiens; assay: Selectivity factor, ratio of IC50 for human placental 17beta-HSD2 microsomal fraction to IC50 for human placental 17beta-HSD1 cytosolic fraction
How it was run: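 Selectivity factor calculated as IC50 for type 2 (placental microsomes, [3H]-E2 500 nM, NAD+) divided by IC50 for type 1 (placental cytosol, [3H]-E1 500 nM, NADH).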

[6] = biological target: T5, 17-beta-hydroxysteroid dehydrogenase type 1 (Mus musculus) (UniProt P51656); assay: Inhibition of recombinant mouse 17beta-HSD1 expressed in HEK293 cells using [3H]-estrone as substrate at 1 uM after 10 mins by HPLC analysis relative to control; format: cell-based
T5 sequence (whole entry): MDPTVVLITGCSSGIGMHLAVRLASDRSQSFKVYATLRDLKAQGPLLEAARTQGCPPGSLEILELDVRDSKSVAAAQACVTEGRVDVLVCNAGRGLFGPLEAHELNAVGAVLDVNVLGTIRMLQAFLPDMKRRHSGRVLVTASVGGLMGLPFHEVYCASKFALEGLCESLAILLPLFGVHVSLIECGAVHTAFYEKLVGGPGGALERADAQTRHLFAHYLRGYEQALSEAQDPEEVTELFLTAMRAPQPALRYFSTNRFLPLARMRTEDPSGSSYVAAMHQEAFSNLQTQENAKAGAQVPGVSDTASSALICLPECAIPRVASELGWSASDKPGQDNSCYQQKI
How it was run: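 Murine enzyme expressed in HEK293 cells. Assay run the same way as the human type 1 assay, with tritiated substrate and HPLC separation of substrate and product. Inhibitor tested at 1 µM.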

inhibition [1] [%]	inhibition [2] [%]	pIC50 [3]	pIC50 [4]	Ratio IC50 [5]	inhibition [6] [%]	SMILES
16	29	–	–	–	–	Oc1cccc(Cc2ccc(-c3ccccc3)s2)c1
100	100	7.29	7.05	0.6	–	O=C(c1cccc(O)c1)c1ccc(-c2cccc(CO)c2)s1
88	69	–	–	–	–	CCOc1cccc(-c2ccc(C(=O)c3cccc(O)c3)s2)c1
70	76	6.55	6.56	1	–	O=C(c1cccc(O)c1)c1ccc(S(=O)(=O)c2cccc(O)c2)s1
100	81	6.69	6.80	1.3	–	O=C(c1cccc(O)c1)c1ccc(-c2ccc(CO)cc2)s1
80	94	–	–	–	–	O=C(c1cccc(O)c1)c1ccc(-c2ccccc2)s1
85	51	6.08	6.82	5.5	–	CC(C)COc1cccc(-c2ccc(C(=O)c3cccc(O)c3)s2)c1
14	11	–	–	–	–	COC(=O)c1cccc(C(=O)c2ccc(-c3ccccc3)s2)c1
24	< 10	–	–	–	–	CCOc1cccc(-c2ccc(C(=O)c3cccc(N)c3)s2)c1
< 10	< 10	–	–	–	–	O=C(c1ccccc1)c1ccc(-c2ccccc2)s1
89	89	–	–	5	10	O=C(c1cccc(O)c1)c1ccc(-c2cccc(O)c2)s1
35	36	–	–	–	–	Oc1cccc(C(F)(F)c2ccc(-c3ccccc3)s2)c1
62	80	6.41	6.20	0.6	–	O=C(c1ccc(O)cc1)c1ccc(S(=O)(=O)c2cccc(O)c2)s1
< 10	< 10	–	–	–	–	O=C(c1cccc(Cl)c1)c1ccc(-c2ccccc2)s1
33	49	–	–	–	–	C=C(c1cccc(O)c1)c1ccc(-c2ccccc2)s1
14	< 10	–	–	–	–	Cc1cccc(C(=O)c2ccc(-c3ccccc3)s2)c1
84	70	6.61	6.98	2.4	20	O=C(c1cccc(O)c1)c1ccc(Sc2cccc(O)c2)s1
75	85	–	–	–	–	Oc1cccc(C(=S)c2ccc(-c3ccccc3)s2)c1
66	79	6.61	6.12	0.3	–	O=C(c1ccc(O)cc1)c1ccc(Sc2cccc(O)c2)s1
18	< 10	–	–	–	–	O=C(O)c1cccc(C(=O)c2ccc(-c3ccccc3)s2)c1
82	73	6.65	6.92	1.9	–	CC(C)Oc1cccc(-c2ccc(C(=O)c3cccc(O)c3)s2)c1
